Reference: ChEMBL document CHEMBL4251600, “Bioactive products from singlet oxygen photooxygenation of cannabinoids” (Eur J Med Chem, 2018)
≈ marks a conversion by molar mass, not a printed value. Calls of active or inactive are those of the source. No cut-off for these calls is given here.

What was measured:
[1] = molecular target: T1, Cannabinoid receptor 2 (Homo sapiens, UniProt P34972); assay: Displacement of [3H]CP-55,940 from recombinant human full length CB2 receptor expressed in HEK293 cell membranes after 90 mins by topcount method
[2] = molecular target: T2, Cannabinoid receptor 1 (Homo sapiens, UniProt P21554); assay: Displacement of [3H]CP-55,940 from recombinant human full length CB1 receptor expressed in HEK293 cell membranes after 90 mins by topcount method
[3] = tested on: Pichia kudriavzevii; assay: Antifungal activity against Candida krusei by modified CLSI based method; type: functional, organism-based
[4] = tested on: Nakaseomyces glabratus; assay: Antifungal activity against Candida glabrata by modified CLSI based method; type: functional, organism-based
[5] = tested on: Staphylococcus aureus; assay: Antimicrobial activity against methicillin-resistant Staphylococcus aureus by modified CLSI based method; type: functional, organism-based
[6] = tested on: Staphylococcus aureus; assay: Antimicrobial activity against Staphylococcus aureus by modified CLSI based method; type: functional, organism-based; conditions: for IC50: read-out: IC50
[7] = tested on: Cryptococcus neoformans; assay: Antifungal activity against Cryptococcus neoformans by alamar blue assay; type: functional, organism-based; conditions: for IC50: read-out: IC50
[8] = tested on: Leishmania donovani; assay: Antileishmanial activity against Leishmania donovani promastigotes incubated for 48 hrs by alamar blue assay; type: functional, organism-based; conditions: Leishmania donovani, 48 h; for IC50: read-out: IC50; for IC90: read-out: IC90
[9] = tested on: Plasmodium falciparum; assay: Antiplasmodial activity against chloroquine-resistant Plasmodium falciparum W2 infected in red blood cells incubated for 72 hrs by parasite LDH release based colorimetric assay; type: functional, organism-based; conditions: W2, 72 h
[10] = molecular target: T1, Cannabinoid receptor 2; assay: Agonist activity at recombinant human full length CB2 receptor expressed in HEK293 cell membranes after 2 hrs by [35S]GTP-gammaS binding assay; type: functional
Method in brief: (§1)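 Membranes (20 µg/well) from HEK293 cells stably transfected with human CB1 or CB2 cDNA were incubated with test compound and 0.5 nM [35S]-GTP-γS. Buffer: 50 mM Tris-HCl, 0.2 mM EGTA, 9 mM MgCl2, 150 mM NaCl, 50 µM GDP, 1.4 mg/ml BSA. Incubation ran 2 h at 30°C and was stopped by vacuum filtration through GF/B filters with cold Tris-HCl. Nonspecific binding was taken with 40 µM GTP-γS.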

[11] = molecular target: T2, Cannabinoid receptor 1; assay: Agonist activity at recombinant human full length CB1 receptor expressed in HEK293 cell membranes after 2 hrs by [35S]GTP-gammaS binding assay; type: functional; method in brief: as §1
[12] = tested on: Plasmodium falciparum; assay: Antiplasmodial activity against chloroquine-sensitive Plasmodium falciparum D6 infected in red blood cells incubated for 72 hrs by parasite LDH release based colorimetric assay; type: functional, organism-based; conditions: D6, 72 h
[13] = molecular target: T1, Cannabinoid receptor 2; assay: Agonist activity at recombinant human full length CB2 receptor expressed in HEK293 cell membranes at 100 uM after 2 hrs by [35S]GTP-gammaS binding assay relative to CP-55,940; type: functional
[14] = molecular target: T2, Cannabinoid receptor 1; assay: Agonist activity at recombinant human full length CB1 receptor expressed in HEK293 cell membranes at 100 uM after 2 hrs by [35S]GTP-gammaS binding assay relative to CP-55,940; type: functional
[15] = Cryptococcus neoformans, read-out: MIC
[16] = Staphylococcus aureus, read-out: IC50
[17] = Staphylococcus aureus, read-out: MIC

T1 sequence (P34972 whole entry): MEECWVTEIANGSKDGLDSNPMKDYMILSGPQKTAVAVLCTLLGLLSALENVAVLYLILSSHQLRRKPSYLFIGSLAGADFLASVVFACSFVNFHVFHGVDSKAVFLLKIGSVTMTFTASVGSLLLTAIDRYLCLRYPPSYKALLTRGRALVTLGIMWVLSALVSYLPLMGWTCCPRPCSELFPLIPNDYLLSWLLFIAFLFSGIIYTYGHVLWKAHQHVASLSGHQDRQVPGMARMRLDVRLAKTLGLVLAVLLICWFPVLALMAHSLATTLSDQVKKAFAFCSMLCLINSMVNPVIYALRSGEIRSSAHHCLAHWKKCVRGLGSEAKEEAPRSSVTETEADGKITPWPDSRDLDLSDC
T2 sequence (P21554 whole entry): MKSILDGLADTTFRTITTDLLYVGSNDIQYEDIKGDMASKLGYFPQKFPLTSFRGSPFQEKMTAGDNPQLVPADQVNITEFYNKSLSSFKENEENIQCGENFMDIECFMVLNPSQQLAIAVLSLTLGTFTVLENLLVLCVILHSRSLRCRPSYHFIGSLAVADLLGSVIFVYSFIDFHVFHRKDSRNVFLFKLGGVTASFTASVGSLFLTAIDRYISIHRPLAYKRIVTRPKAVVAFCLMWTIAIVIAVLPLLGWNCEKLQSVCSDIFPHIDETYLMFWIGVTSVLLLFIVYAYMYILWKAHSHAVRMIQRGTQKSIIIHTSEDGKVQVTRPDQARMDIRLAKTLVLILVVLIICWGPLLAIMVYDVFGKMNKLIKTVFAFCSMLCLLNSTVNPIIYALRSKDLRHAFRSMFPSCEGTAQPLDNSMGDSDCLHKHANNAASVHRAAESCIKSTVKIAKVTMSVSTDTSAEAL

## CCCCCc1cc2c(c(OS(=O)(=O)c3ccc(C)cc3)c1)[C@@H]1[C@H](O)C(C)=CC[C@H]1C(C)(C)O2
[1]
  IC50: 1110 nM
  Ki: 552 nM
[2]
  IC50: 1280 nM
  Ki: 642 nM

## C=C1C[C@H]2C3=C(OC(C)(C)[C@@H]2CC1OO)C(=O)C(CCCCC)=CC3=O (stereo in doubt; 25)
[3]
  MIC: inactive
[4]
  MIC: inactive

## CCCCCc1cc(OC(C)=O)c2c(c1)OC(C)(C)C1=C2C2OC2(C)CC1 (stereo not given)
[1]
  IC50: 927 nM
  Ki: 464 nM
[2]
  IC50: 573 nM
  Ki: 286 nM

## CCCCCc1cc2c(c(OS(=O)(=O)c3ccc(C)cc3)c1)[C@H]1[C@@H](CC=C(C)[C@@H]1O)C(C)(C)O2
[3]
  MIC: inactive
[4]
  MIC: inactive
[5]
  MIC: inactive
[6]
  MIC: inactive
[7]
  MIC: inactive

## C=C1CC[C@@H]2[C@H](c3c(cc(CCCCC)cc3OS(=O)(=O)c3ccc(C)cc3)OC2(C)C)[C@@H]1OO
[8]
  IC50: 3.1 µg/mL (≈ 6.19 µM)
  IC90: 6.5 µg/mL (≈ 13 µM)

## CCCCCc1cc2c(c(OS(=O)(=O)c3ccc(C)cc3)c1)[C@H]1[C@@H](CC=C(C)[C@@H]1OO)C(C)(C)O2
[1]
  IC50: 851 nM
  Ki: 426 nM
[2]
  IC50: 1020 nM
  Ki: 512 nM

## C[C@@H]1CC[C@H]2[C@@H](C)C(=O)O[C@@H]3O[C@@]4(C)CC[C@@H]1[C@]32OO4 [ARTEMISININ]
[9]
  IC50: 0.014 µg/mL (≈ 0.0496 µM)

## CCCCCc1cc(OC(C)=O)c2c(c1)OC(C)(C)[C@@H]1CC=C(C)C[C@@H]21
[1]
  IC50: 316 nM
  Ki: 158 nM
[10]
  IC50: 518 nM
  Ki: 259 nM
[2]
  IC50: 88 nM
  Ki: 44 nM
[11]
  IC50: 87 nM
  Ki: 43 nM

## CCCCCc1cc2c(c(OS(=O)(=O)c3ccc(C)cc3)c1)C1=C(CC[C@](C)(O)[C@H]1OCC)C(C)(C)O2
[8]
  IC50: 4.5 µg/mL (≈ 8.51 µM)
  IC90: 22 µg/mL (≈ 41.6 µM)
[9]
  IC50: 1.8 µg/mL (≈ 3.4 µM)
[12]
  IC50: 2.2 µg/mL (≈ 4.16 µM)

## CCCCCc1cc2c(c(OS(=O)(=O)c3ccc(C)cc3)c1)[C@@H]1CC(C)(OO)C=C[C@H]1C(C)(C)O2 (stereo not given in full)
[13]
  Emax: 90%
[14]
  Emax: 20%
[1]
  IC50: 421 nM
  Ki: 211 nM
[10]
  IC50: 1750 nM
  Ki: 876 nM
[2]
  IC50: 275 nM
  Ki: 137 nM
[11]
  IC50: 97 nM
  Ki: 48 nM

## CCCCCc1cc(O)c2c(c1)OC(C)(C)C1=C2C(OC(C)=O)C(C)(OC)CC1 (stereo not given)
[9]
  IC50: 3 µg/mL (≈ 7.45 µM)
[1]
  IC50: 1980 nM
  Ki: 990 nM
[12]
  IC50: 3.3 µg/mL (≈ 8.2 µM)
[2]
  IC50: 2800 nM
  Ki: 1400 nM

## CCCCCc1cc(OC(C)=O)c2c(c1)OC(C)(C)C1=C2C(O)C(C)(O)CC1 (stereo not given)
[9]
  IC50: 3.2 µg/mL (≈ 8.24 µM)
[12]
  IC50: 4.5 µg/mL (≈ 11.6 µM)

## N=C(N)c1ccc(OCCCCCOc2ccc(C(=N)N)cc2)cc1 [PENTAMIDINE]
[8]
  IC90: 2 µg/mL (≈ 5.87 µM)

## C=C1C[C@H]2C3=C(OC(C)(C)[C@@H]2CC1OO)C(=O)C(CCCCC)=CC3=O (stereo in doubt; 26)
[3]
  MIC: inactive
[4]
  MIC: inactive
[5]
  MIC: inactive

## CCCCCc1cc(O)c2c(c1)OC(C)(C)[C@@H]1C=C[C@@](C)(O)C[C@@H]21
[1]
  IC50: 19 nM
  Ki: 9.5 nM
[10]
  IC50: 11400 nM
  Ki: 5700 nM
[2]
  IC50: 930 nM
  Ki: 470 nM
[11]
  IC50: 387 nM
  Ki: 193 nM

## C[C@@H]1[C@H](O)[C@@H](C)/C=C/C=C/C=C/C=C/C=C/C=C/C=C/[C@H](O[C@@H]2O[C@H](C)[C@@H](O)[C@H](N)[C@@H]2O)C[C@@H]2O[C@](O)(C[C@@H](O)C[C@@H](O)[C@H](O)CC[C@@H](O)C[C@@H](O)CC(=O)O[C@H]1C)C[C@H](O)[C@H]2C(=O)O [AMPHOTERICIN B]
[8]
  IC50: 0.16 µg/mL (≈ 0.173 µM)
  IC90: 0.33 µg/mL (≈ 0.357 µM)
[7]; Cryptococcus neoformans
  IC50: 1.36 µg/mL (≈ 1.47 µM)
[7]; [15]
  MIC: 2.5 µg/mL (≈ 2.71 µM)

## C=C1C[C@H]2c3c(O)cc(CCCCC)cc3OC(C)(C)[C@@H]2C[C@H]1O
[3]
  IC50: Not Active
  MIC: inactive
[4]
  IC50: Not Active
  MIC: inactive
[9]
  IC50: 1.7 µg/mL (≈ 5.14 µM)
[5]
  IC50: Not Active
  MIC: inactive
[6]
  MIC: inactive
[6]; Staphylococcus aureus
  IC50: 10.7 µg/mL (≈ 32.4 µM)
[7]
  MIC: inactive
[7]; Cryptococcus neoformans
  IC50: 8.34 µg/mL (≈ 25.2 µM)
[12]
  IC50: 2.4 µg/mL (≈ 7.26 µM)

## CCCCCC1=CC(=O)C2=C(OC(C)(C)[C@@H]3C=CC(C)(OO)C[C@@H]23)C1=O (stereo not given in full)
[3]; Pichia kudriavzevii
  MIC: 10 µg/mL (≈ 27.7 µM)
[3]; Pichia kudriavzevii, read-out: IC50
  IC50: 5.77 µg/mL (≈ 16 µM)
[8]
  IC50: 0.7 µg/mL (≈ 1.94 µM)
  IC90: 1.2 µg/mL (≈ 3.33 µM)
[4]; Nakaseomyces glabratus
  MIC: 10 µg/mL (≈ 27.7 µM)
[4]; Nakaseomyces glabratus, read-out: IC50
  IC50: 6.54 µg/mL (≈ 18.1 µM)
[5]; Staphylococcus aureus
  MIC: 5 µg/mL (≈ 13.9 µM)
[5]; [16]
  IC50: 2.63 µg/mL (≈ 7.3 µM)
[6]; Staphylococcus aureus
  IC50: 1.3 µg/mL (≈ 3.61 µM)
[6]; [17]
  MIC: 2.5 µg/mL (≈ 6.94 µM)
[7]; Cryptococcus neoformans
  IC50: 0.93 µg/mL (≈ 2.58 µM)
[7]; [15]
  MIC: 2.5 µg/mL (≈ 6.94 µM)

## C=C1C[C@H]2C3=C(OC(C)(C)[C@@H]2C[C@H]1O)C(=O)C(CCCCC)=CC3=O
[3]
  IC50: Not Active
  MIC: inactive
[8]
  IC50: 0.6 µg/mL (≈ 1.74 µM)
  IC90: 1.3 µg/mL (≈ 3.77 µM)
[4]
  IC50: Not Active
  MIC: inactive
[5]; Staphylococcus aureus
  MIC: 10 µg/mL (≈ 29 µM)
[5]; [16]
  IC50: 5.53 µg/mL (≈ 16.1 µM)
[6]; Staphylococcus aureus
  IC50: 2.03 µg/mL (≈ 5.89 µM)
[6]; [17]
  MIC: 2.5 µg/mL (≈ 7.26 µM)
[7]; Cryptococcus neoformans
  IC50: 1.84 µg/mL (≈ 5.34 µM)
[7]; [15]
  MIC: 5 µg/mL (≈ 14.5 µM)

## C=C1C[C@H]2c3c(cc(CCCCC)cc3OS(=O)(=O)c3ccc(C)cc3)OC(C)(C)[C@@H]2CC1OO (stereo not given in full)
[1]
  IC50: 2060 nM
  Ki: 1030 nM
[2]
  IC50: 5700 nM
  Ki: 2850 nM

## CCCCCc1cc(O)c2c(c1)OC(C)(C)C1=C2C(OCC)C(C)(O)CC1 (stereo not given)
[3]
  IC50: Not Active
  MIC: inactive
[8]
  IC50: 3 µg/mL (≈ 8.01 µM)
  IC90: 6 µg/mL (≈ 16 µM)
[4]
  IC50: Not Active
  MIC: inactive
[9]
  IC50: 3.7 µg/mL (≈ 9.88 µM)
[5]
  MIC: inactive
[5]; [16]
  IC50: 17.1 µg/mL (≈ 45.6 µM)
[6]
  MIC: inactive
[6]; Staphylococcus aureus
  IC50: 4.86 µg/mL (≈ 13 µM)
[7]
  MIC: inactive
[7]; Cryptococcus neoformans
  IC50: 4.57 µg/mL (≈ 12.2 µM)
[12]
  IC50: 3.6 µg/mL (≈ 9.61 µM)

## CCCCCc1cc(O)c2c(c1)OC(C)(C)C1=C2C(O)C(C)(OC)CC1 (stereo not given)
[8]
  IC50: 35 µg/mL (≈ 97.1 µM)
  IC90: > 40 µg/mL
[13]
  Emax: 40%
[14]
  Emax: 20%
[1]
  IC50: 599 nM
  Ki: 300 nM
[2]
  IC50: 1080 nM
  Ki: 538 nM
